Here are results for 2 compounds from ChEMBL document CHEMBL1121898, “Potential antiestrogens. Synthesis and evaluation of mammary tumor inhibiting activity of 1,2-dialkyl-1,2-bis(3'-hydroxyphenyl)ethanes” (1981).

Broadly, the inhibition is the share of the control response that was lost under treatment. A high value points to a strong effect.

For assay [1], the species on record is Rattus norvegicus. Description: Percent change in body weight DMBA-induced hormone-dependent mammary carcinoma tumors in rats at 4.5 mg for 7 days. The format is functional.
In assay [2] the test system is MCF7. The experiment in a line: Inhibition of estrogen receptor positive MCF-7 cell proliferation as cell number after 10 days at 10e-7 M and 10e-7 M 17-beta-estradiol. Type of assay: functional, Homo sapiens. The method, boiled down: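 MCF-7 cells were grown in McCoy's 5a medium with fetal bovine serum stripped by DCC (0.5 h, 45 °C). Compounds were dissolved in ethanol (final ≤0.5%) and diluted in complete medium. Cells were seeded at 5×10^4 cells/plate. On day 10, three replicate plates per group were counted by Coulter counter, three counts per plate. Percent T/C = test/control. In a retest, compounds were given at 10^-7 M with 17β-estradiol at 10^-7 or 10^-8 M.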

The species entered for assay [3] is Rattus norvegicus. The experiment in a line: Initial tumor number of DMBA-induced hormone-dependent mammary carcinoma in rats at 2.25 mg. Type of assay: functional. The method, boiled down:
(§1)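 DMBA-induced, hormone-dependent mammary adenocarcinoma in SD rats. Rats bearing at least one tumor >140 mm² were placed in groups of ten. Compound was given sc as a single dose (mg/kg) daily Monday–Thursday and a double dose on Friday. Tumors were counted at the start and as new tumors; responses were scored as complete remission (not palpable), partial remission (≥50% reduction), no change or progression. Tumor area and body weight were recorded as % change.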

The species named for assay [4] is Rattus norvegicus. Description: Percent change in body weight DMBA-induced hormone-dependent mammary carcinoma tumors in rats at 2.25 mg for 7 days. The format is functional.
The species entered for assay [5] is Rattus norvegicus. Description: Percent change in body weight DMBA-induced hormone-dependent mammary carcinoma tumors in rats at 9 mg for 7 days. Type of assay: functional.
The species entered for assay [6] is Rattus norvegicus. Description: Progression of DMBA-induced hormone-dependent mammary carcinoma tumors in rats at 2.25 mg. The format is functional.
The species named for assay [7] is Rattus norvegicus. Description: Percent unchanged tumor size of DMBA-induced hormone-dependent mammary carcinoma tumors in ovarectiemised rats. Type of assay: functional. The method, boiled down:
(§2)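 DMBA-induced, hormone-dependent mammary adenocarcinoma in SD rats, with ovariectomy as the treatment. Rats bearing at least one tumor >140 mm² were placed in groups of ten. Tumors were counted at the start and as new tumors. Responses were scored as complete remission, partial remission (≥50% size reduction), no change or progression, with % change in tumor area and body weight.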

The species named for assay [8] is Rattus norvegicus. The experiment in a line: Percent change in DMBA-induced hormone-dependent mammary carcinoma tumor area at 9 mg after 28 days. The format is functional. The method, boiled down: as §1
The species named for assay [9] is Rattus norvegicus. Description: Partial remission of DMBA-induced hormone-dependent mammary carcinoma tumors in rats at 2.25 mg. The format is functional. An outline of the steps: as §1
The species entered for assay [10] is Rattus norvegicus. The experiment in a line: Progression of DMBA-induced hormone-dependent mammary carcinoma tumors in ovariectomised rats. Type of assay: functional. An outline of the steps: as §2
The species named for assay [11] is Rattus norvegicus. Description: Percent change in DMBA-induced hormone-dependent mammary carcinoma tumor area at 4.5 mg after 28 days. The format is functional. The method, boiled down: as §1
Assay [12] concerns the target T1, Estrogen receptor (Mus musculus) (UniProt O08537+P19785). Description: Antiestrogenic activity in uterotrophic test in mice at 0 ug. Type of assay: functional. An outline of the steps:
(§3)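 Immature female NMRI mice, 20 days old (14.5 ± 1.2 g), randomly grouped 10 per group. Each received a daily sc injection for 3 days of 0.1 mL olive oil solution containing test compound, together with estrone to stimulate uterine growth. Uteri were removed 24 h after the last injection and weighed. Results are reported as % inhibition of the estrone-stimulated uterine weight gain, mean ± SD.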

Assay [13] deals with T1, Estrogen receptor (Mus musculus). Description: Estrogenic activity in uterotrophic test in mice at 300 ug. Type of assay: functional. The method, boiled down:
(§4)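 Immature (20-day-old) female NMRI mice, 14.5 ± 1.2 g, randomized into groups of 10. Given the test compound sc daily for 3 days in 0.1 mL olive oil. Uteri removed 24 h after the last injection; uterine weight taken as the read-out, means ± SD. Dose in μg.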

Assay [14] shares this target. The experiment in a line: Antiestrogenic activity in uterotrophic test in mice at 500 ug. Type of assay: functional. The method, boiled down:
as §3

For assay [15], the species on record is Rattus norvegicus. The experiment in a line: Final number of DMBA-induced hormone-dependent mammary carcinoma tumors in rats at 2.25 mg. Type of assay: functional. The method, boiled down: (§5)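 Sprague-Dawley rats carrying DMBA-induced, hormone-dependent mammary adenocarcinoma, at least one tumor >140 mm², were placed in groups of ten. Compounds were given sc, with doses in mg/kg: a single daily dose Monday to Thursday and a double dose on Friday. Ovariectomy served as a comparator group. New tumors arising during the test were counted.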

The species entered for assay [16] is Rattus norvegicus. The experiment in a line: Percent unchanged tumor size of DMBA-induced hormone-dependent mammary carcinoma tumors in rats at 2.25 mg. Type of assay: functional.
Assay [17] deals with T1, Estrogen receptor (Mus musculus). Description: Antiestrogenic activity in uterotrophic test in mice at 50 ug (experiment 2). The format is functional. The method, boiled down: as §3
Assay [18] shares this target. The experiment in a line: Estrogenic activity in uterotrophic test in mice at 0.8 ug (experiment 1). The format is functional. The method, boiled down:
(§6)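 Uterine growth stimulation in immature female NMRI mice, 20 days old (14.5 ± 1.2 g), 10 per group. Test compound in 0.1 mL olive oil was given sc daily for 3 days. Uteri were excised 24 h after the final injection and weighed. Effect is reported as mean ± SD.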

The species entered for assay [19] is Rattus norvegicus. The experiment in a line: Complete remission of DMBA-induced hormone-dependent mammary carcinoma tumors in rats at 1 mg. The format is functional. The method, boiled down: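 Female SD rats bearing DMBA-induced, hormone-dependent mammary adenocarcinoma, with at least one tumor >140 mm², were grouped in tens. Dosing was sc per kg body weight: a single dose daily Monday–Thursday and a double dose Friday. Ovariectomy served as the comparison arm. Complete remission was defined as a tumor no longer palpable. Body weight and tumor area changes were also recorded.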

For assay [20], the target named is T1, Estrogen receptor (Mus musculus). The experiment in a line: Inhibitory activity in mouse uterine weight test at 25 ug (experiment 2). The format is functional. An outline of the steps:
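Antiuterotrophic (Dorfman) assay in immature 20-day-old female NMRI mice, groups of 10. Uterine growth was stimulated with estrone (0.1 μg) and the test compound was given alongside it, sc daily for 3 days in 0.1 mL olive oil. Uteri were taken 24 h after the last dose. Uterine weight is reported as means ± SD and inhibition as % of the estrone-stimulated response.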

The target is the same in assay [21]. Description: Antiestrogenic activity in uterotrophic test in mice at 2.5 ug (experiment 1). The format is functional. The method, boiled down: as §3
Assay [22] shares this target. Description: Estrogenic activity in uterotrophic test in mice at 0 ug (experiment 1). The format is functional. The method, boiled down: as §6
Assay [23] shares this target. The experiment in a line: Antiestrogenic activity in uterotrophic test in mice at 0 ug (experiment 1). Type of assay: functional. The method, boiled down:
as §3

The target is the same in assay [24]. The experiment in a line: Estrogenic activity in uterotrophic test in mice at 8 ug (experiment 1). Type of assay: functional. An outline of the steps: as §4
For assay [25], the species on record is Rattus norvegicus. Description: Final number of DMBA-induced hormone-dependent mammary carcinoma tumors in rats at 2 mg. The format is functional. An outline of the steps: as §5
The species named for assay [26] is Rattus norvegicus. Description: Percent unchanged tumor size of DMBA-induced hormone-dependent mammary carcinoma tumors in rats at 4 mg. The format is functional.
The species entered for assay [27] is Rattus norvegicus. Description: Percent change in DMBA-induced hormone-dependent mammary carcinoma tumor area at 4 mg after 28 days. Type of assay: functional. The method, boiled down:
as §1

For assay [28], the species on record is Rattus norvegicus. The experiment in a line: Percent change in DMBA-induced hormone-dependent mammary carcinoma tumor area at 2 mg after 28 days. The format is functional. An outline of the steps: as §1
Assay [29] is filed under the species Rattus norvegicus. Description: Partial remission of DMBA-induced hormone-dependent mammary carcinoma tumors in rats at 1 mg. The format is functional. The method, boiled down: as §1
For assay [30], the species on record is Rattus norvegicus. Description: Final number of DMBA-induced hormone-dependent mammary carcinoma tumors in rats at 4 mg. Type of assay: functional. The method, boiled down: as §5
The species named for assay [31] is Rattus norvegicus. The experiment in a line: Percent change in body weight DMBA-induced hormone-dependent mammary carcinoma tumors in rats at 18 mg for 7 days. Type of assay: functional. The following applies: in the assay text read “at 1 mg” for “at 18 mg”. An outline of the steps: as §1
Assay [32] is filed under the species Rattus norvegicus. Description: Final number of DMBA-induced hormone-dependent mammary carcinoma tumors in rats at 1 mg. The format is functional. An outline of the steps: as §5
The species named for assay [33] is Mus musculus. Description: Predominant components of vaginal smear at a compound concentration of 50 ug was determined using vaginal cornification test; leucocytes (</= 50%), nucleated and cornified, nucleated cellscharacteristic of antiestrogens. Type of assay: functional, organism-based.
For assay [34], the target named is T1, Estrogen receptor (Mus musculus). Description: Estrogenic activity in uterotrophic test in mice at 800 ug (experiment 2). The format is functional. An outline of the steps: as §4

T1 sequence (O08537 whole entry, looked up): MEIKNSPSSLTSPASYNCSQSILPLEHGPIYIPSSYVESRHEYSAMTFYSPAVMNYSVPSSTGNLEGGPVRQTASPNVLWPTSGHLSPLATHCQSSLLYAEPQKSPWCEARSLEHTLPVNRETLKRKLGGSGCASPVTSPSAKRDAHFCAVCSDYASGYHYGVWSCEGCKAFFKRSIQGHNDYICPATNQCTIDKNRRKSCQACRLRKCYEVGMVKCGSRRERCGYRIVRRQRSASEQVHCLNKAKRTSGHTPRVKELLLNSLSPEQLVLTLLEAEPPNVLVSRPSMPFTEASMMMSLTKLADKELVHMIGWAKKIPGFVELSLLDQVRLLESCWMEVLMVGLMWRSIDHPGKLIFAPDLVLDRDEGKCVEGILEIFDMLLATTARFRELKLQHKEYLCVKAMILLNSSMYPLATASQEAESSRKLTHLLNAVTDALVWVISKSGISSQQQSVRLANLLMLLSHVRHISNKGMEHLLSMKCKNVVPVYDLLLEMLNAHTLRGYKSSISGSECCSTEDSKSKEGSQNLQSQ
T1 sequence (P19785 whole entry, looked up): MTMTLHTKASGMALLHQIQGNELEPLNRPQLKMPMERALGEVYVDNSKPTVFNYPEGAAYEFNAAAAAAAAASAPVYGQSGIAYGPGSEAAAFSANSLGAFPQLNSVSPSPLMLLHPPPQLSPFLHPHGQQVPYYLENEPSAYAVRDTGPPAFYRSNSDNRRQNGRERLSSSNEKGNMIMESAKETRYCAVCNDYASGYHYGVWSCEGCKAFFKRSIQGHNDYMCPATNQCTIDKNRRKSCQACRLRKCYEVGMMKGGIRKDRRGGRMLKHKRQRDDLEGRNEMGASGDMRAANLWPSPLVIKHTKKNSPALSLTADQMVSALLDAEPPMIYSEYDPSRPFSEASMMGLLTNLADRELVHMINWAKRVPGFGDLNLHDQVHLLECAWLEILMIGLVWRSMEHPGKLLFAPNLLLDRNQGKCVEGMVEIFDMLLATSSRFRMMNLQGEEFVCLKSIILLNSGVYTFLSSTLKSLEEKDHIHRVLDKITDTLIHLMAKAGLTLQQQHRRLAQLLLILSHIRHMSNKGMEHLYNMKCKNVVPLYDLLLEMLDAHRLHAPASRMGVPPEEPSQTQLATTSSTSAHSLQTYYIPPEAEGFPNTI

On to `CCCC(c1cccc(O)c1)C(CCC)c1cccc(O)c1` (centres undefined), for which the Change in [1] was -1.1%; in assay [4], 0.4%; in assay [5], -2.7%; in assay [8] it was -24%; in assay [11], 109%. Moreover, the Cell number in assay [2] was found to be 5600. In addition, the No. of tumors in assay [3] is on record as 22; in assay [15] it was 17. Moreover, the Tumors in assay [6] is 54%; in [7], 0%; in assay [9], 8%; in [10], 0%; in assay [16] it was 13%. The Effect in assay [12] amounted to 9.9; in assay [13], 28.4; in [14], 23.9.
For `CCC(c1cccc(O)c1)C(CC)c1cccc(O)c1` (stereo in doubt; 20), the Effect in assay [17] was found to be 28.3; in assay [18], 11.8; in assay [21], 29.5; in [22], 10.7; in assay [23] it was 12.5; in assay [24], 14.4. The compound further yielded an Effect in [34] of 30.8. Further, the Tumors stood at 21% in assay [19], 19% in [26] and 15% in [29]. In [20], this compound returned an inhibition of 48%. Moreover, the results for the No. of tumors in assay [25], in assay [30] and in assay [32] were 23, 11 and 29, respectively. Besides, the Change in assay [27] was -75%; in assay [28], 11%; in [31] it was -1.6%. Further, the Activity entry in assay [33] is “Weak activity”.
